Screening data as filed in PubChem.
ARFGAP1 inhibitor: inhibitors of rat ARFGAP1 GAP activity, primary screen, biochemical, fluorescence polarization, GDP tracer; AID 651572, 2012; 360,000 tested, 0.26% active; Arfgap1-stimulated ARF1 GTP hydrolysis, GDP FP detection; inhibition, % at 16.5 µM; ADP-ribosylation factor GTPase-activating protein 1 (Rattus norvegicus), Q62848;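 active means inhibition above a per-plate limit, mean inhibition of low control wells plus 3 SD, cut at about 25% in these data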
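Material – truncated rat Arfgap1 GAP domain · Buffer or medium – HEPES-based buffer, pH 7.5 · Reagent – human ARF1(Δ1-17)-GTP substrate · Dosing – 16.5 µM single point, 1.26% DMSO · Schedule – GTP hydrolysis reaction 2 h at 25 °C · Technique – GDP detection by fluorescence polarization · Benchmarks – No-Arfgap1 wells (100%) versus DMSO full-reaction wells (0%) · Repeats – single replicate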
H9c2 protect: cardioprotection against H2O2-induced cell death, primary screen, uHTS, H9c2 cells, ATPLite luminescence | 360,000 tested, 0.63% active | protection from H2O2 cell death, % at 20 µM | H9c2 cardiomyocytes, H2O2 injury protection, 2 h | AID 588492, 2011;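 active means compounds giving at least 50% protection of heart cells from peroxide-induced death in the single-dose screen, raw or plate-pattern-corrected value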
ASAP1 GAP inh: inhibitors of human ASAP1 ArfGAP activity, primary screen, biochemical, fluorescence polarization | Arf-GAP with SH3 domain, ANK repeat and PH domain-containing protein 1 (Homo sapiens), … | ASAP1-stimulated ARF1 GTP hydrolysis, GDP FP detection | inhibition, % at 16.5 µM | 360,000 tested, 0.19% active | AID 624377, 2012; in the data active means inhibition above about 25%
Neddylation inh: inhibitors of cullin neddylation, primary screen, biochemical, TR-FRET, uHTS, NAE and Ubc12 | NEDD8-conjugating enzyme Ubc12 (Homo sapiens) + NEDD8-activating enzyme E1 regulatory … | inhibition, % at 25 µM | 360,000 tested, 0.58% active | AID 651699, 2012; in the data active means inhibition above about 36%
ARFGAP1 inh conf: ARFGAP1 inhibitor hit confirmation, biochemical, fluorescence polarization, triplicate; shares compounds with ARFGAP1 inhibitor; ARFGAP1-stimulated ARF1 GTP hydrolysis, GDP tracer FP; 890 tested, 30% active; inhibition, % at 16.5 µM;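 active means average inhibition over triplicates above the hit cutoff set in the earlier primary screen, cut at about 25% in these data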
Target sequence (Q62848 whole entry, looked up): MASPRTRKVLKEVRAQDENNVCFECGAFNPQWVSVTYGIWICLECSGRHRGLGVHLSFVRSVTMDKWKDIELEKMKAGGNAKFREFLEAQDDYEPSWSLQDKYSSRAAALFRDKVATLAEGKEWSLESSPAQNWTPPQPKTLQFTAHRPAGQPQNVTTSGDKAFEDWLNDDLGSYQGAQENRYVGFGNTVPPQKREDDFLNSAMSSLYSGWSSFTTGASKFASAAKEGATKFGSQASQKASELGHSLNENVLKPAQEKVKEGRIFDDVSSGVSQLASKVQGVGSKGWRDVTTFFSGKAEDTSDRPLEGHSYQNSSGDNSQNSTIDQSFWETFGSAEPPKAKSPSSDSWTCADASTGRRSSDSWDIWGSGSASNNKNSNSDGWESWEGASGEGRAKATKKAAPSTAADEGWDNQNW
Large screens that a line does not name were inactive (follow-up assays come after a bar, where shown). The list is not random: actives were taken first. Their share in the collection is about 1.6%.

Clc1cccc(CN2CCN(Cc3ccco3)CC2)c1	ARFGAP1 inhibitor 25 | ARFGAP1 inh conf inactive
COc1ccc(/C=C2\Oc3cc(OCC(=O)N4CCC[C@H]4C(=O)O)ccc3C2=O)c(OC)c1OC	ARFGAP1 inhibitor 26.1 | ARFGAP1 inh conf inactive
O=C(NC(=S)Nc1ccc2c(c1)OCCO2)c1ccccc1	ARFGAP1 inhibitor 24.9 | ARFGAP1 inh conf inactive
S=c1[nH]nc(Cc2cccs2)n1-c1cccc2ccccc12	none
N#CCCCCN1c2cccc3cccc(c23)S1(=O)=O	none (not shown: Neddylation inh)
COc1cc2c3nnc(-c4ccc(F)cc4)c-3cn(Cc3ccc(C)cc3)c2cc1OC	ARFGAP1 inhibitor 39, Neddylation inh 38 | ARFGAP1 inh conf 48
S=C(NCc1cccnc1)Nc1cc(Cl)cc(Cl)c1	ARFGAP1 inhibitor 25.2 | ARFGAP1 inh conf inactive
Cc1ccc(C(C)C)c(OCc2ccc(C(=O)N/N=C/c3ccc(O)cc3O)cc2)c1	ARFGAP1 inhibitor 30, H9c2 protect 57, Neddylation inh 44 | ARFGAP1 inh conf 32
O=C(Cc1cccs1)Nc1cccc(-c2nc3cc4ccccc4cc3[nH]2)c1	ARFGAP1 inhibitor 25 (not shown: Neddylation inh) | ARFGAP1 inh conf 25
Cc1cc(-c2cc(NC(=O)Cc3c[nH]c4ccccc34)ccc2Nc2cccnc2)ccc1F	none (no result: H9c2 protect, Neddylation inh)
OC(CNCC1CCCO1)Cn1c2ccc(Cl)cc2c2cc(Cl)ccc21 (stereo not drawn)	none
COc1ccc(/C=C2\C(=O)ON=C2c2ccccc2)cc1	none
Nc1cccc(-c2cccc3nncn23)c1	none
C[C@H]1COc2cccc(NCCO)c2S(=O)(=O)N1	none (no result: H9c2 protect, Neddylation inh)
COc1ccc(NC(=O)c2cc(C3CCCCN3C(=O)c3ccc(NC(C)=O)cc3)on2)c(C)c1 (stereo not drawn)	none
Cc1cccc(NC(=O)CCN2CCC(C)CC2)c1	ARFGAP1 inhibitor 27.3 | ARFGAP1 inh conf inactive
Cc1cc(C)c(S(=O)(=O)N(CC(=O)NCc2cccnc2)C2CCCCC2)c(C)c1	ARFGAP1 inhibitor 29.5 | ARFGAP1 inh conf inactive
S=C(NCc1ccncc1)Nc1cc(Cl)cc(Cl)c1	ARFGAP1 inhibitor 24.9 | ARFGAP1 inh conf inactive
CC(=O)Nc1ccc(SC(Sc2ccc(NC(C)=O)cc2)c2ccccc2)cc1	ARFGAP1 inhibitor 30 | ARFGAP1 inh conf inactive
COCCN(C(=O)COC(=O)c1oc2ccc(OC)cc2c1C)c1c(N)n(Cc2ccccc2)c(=O)[nH]c1=O	none (not shown: Neddylation inh)
COC(=O)C1=C(C)N(Cc2cccc(C(F)(F)F)c2)C(=NCc2cccc(C(F)(F)F)c2)NC1c1ccc(Cl)cc1 (stereo not drawn)	none (no result: H9c2 protect, Neddylation inh)
Cc1cc2c(nc1C)CCCN2S(=O)(=O)c1cccs1	none (no result: H9c2 protect, Neddylation inh)
c1ccc(COc2ncnc3c2ncn3CCCNC2CCN(Cc3ccccc3)CC2)cc1	none
Cn1ccc2c(-c3cncc4ccccc34)cc3c(c21)C1CCC3C1 (stereo not drawn)	ARFGAP1 inhibitor 31.8 (not shown: Neddylation inh) | ARFGAP1 inh conf inactive
O=c1c(C(c2ccc(F)cc2)c2c(O)nc3n(c2=O)CCS3)c(O)nc2n1CCS2	ARFGAP1 inhibitor 25.8 | ARFGAP1 inh conf inactive
O=C1CC(N2CCC(c3nc4ccccc4s3)CC2)C(=O)N1Cc1ccccc1 (stereo not drawn)	ARFGAP1 inhibitor 37 | ARFGAP1 inh conf inactive
COc1cccc(C(=O)NNC2OC(CO)C(O)C2O)c1 (stereo not drawn)	ARFGAP1 inhibitor 41.7 | ARFGAP1 inh conf inactive
COC(=O)Cn1c(=NC(=O)c2nc3ccccc3s2)sc2cc(S(N)(=O)=O)ccc21	none
FC(F)(F)c1cc(CCN2C(=S)NC[C@@H]2Cc2ccccc2)cc(C(F)(F)F)c1	none
NC1=NC[C@H](Cc2ccccc2)N1CCc1cc(C(F)(F)F)cc(C(F)(F)F)c1	ARFGAP1 inhibitor 25 | ARFGAP1 inh conf inactive
